Laboratory results taken from ChEMBL document CHEMBL3585325, “Discovery of (1R,2S)-2-{[(2,4-Dimethylpyrimidin-5-yl)oxy]methyl}-2-(3-fluorophenyl)-N-(5-fluoropyridin-2-yl)cyclopropanecarboxamide (E2006): A Potent and Efficacious Oral Orexin Receptor Antagonist” (J Med Chem, 2015).
Values after ≈ are worked out from the molar mass of the structure shown.

Key:
Orexin receptor type 2 = target: T1, Orexin receptor type 2 (Homo sapiens, UniProt O43614); experiment: Binding affinity to human OX2R by radioligand displacement binding assay
T1 sequence (O43614 whole entry): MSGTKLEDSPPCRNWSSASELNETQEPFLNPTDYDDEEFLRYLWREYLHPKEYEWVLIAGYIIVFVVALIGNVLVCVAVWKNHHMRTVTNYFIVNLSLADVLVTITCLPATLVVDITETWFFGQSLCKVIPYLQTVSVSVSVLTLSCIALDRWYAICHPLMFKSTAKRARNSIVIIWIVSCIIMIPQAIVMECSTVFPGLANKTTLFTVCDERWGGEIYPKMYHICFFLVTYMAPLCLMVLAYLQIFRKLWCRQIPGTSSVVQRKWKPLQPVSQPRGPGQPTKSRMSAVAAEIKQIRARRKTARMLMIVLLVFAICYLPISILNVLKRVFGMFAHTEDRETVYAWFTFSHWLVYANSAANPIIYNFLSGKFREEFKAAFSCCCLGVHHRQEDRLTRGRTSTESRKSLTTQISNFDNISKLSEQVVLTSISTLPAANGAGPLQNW

[1] = target: T2, Orexin/Hypocretin receptor type 1 (Homo sapiens, UniProt O43613); experiment: Binding affinity to human OX1R by radioligand displacement binding assay
T2 sequence (O43613 whole entry): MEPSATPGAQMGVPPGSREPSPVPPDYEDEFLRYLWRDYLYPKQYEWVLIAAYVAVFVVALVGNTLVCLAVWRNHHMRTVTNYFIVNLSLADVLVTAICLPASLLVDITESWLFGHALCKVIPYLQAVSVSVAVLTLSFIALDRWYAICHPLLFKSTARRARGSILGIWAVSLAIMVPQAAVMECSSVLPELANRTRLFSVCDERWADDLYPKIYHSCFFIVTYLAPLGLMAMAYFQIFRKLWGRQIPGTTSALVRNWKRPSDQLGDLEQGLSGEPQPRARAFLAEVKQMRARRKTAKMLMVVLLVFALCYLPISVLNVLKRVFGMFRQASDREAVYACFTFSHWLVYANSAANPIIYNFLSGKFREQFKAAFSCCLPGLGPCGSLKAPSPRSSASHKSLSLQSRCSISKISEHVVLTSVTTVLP
Summary of the method: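 Ki values come from single experiments run in triplicate.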

[2] = Aqueous solubility of the compound in Dulbecco's phosphate buffered saline at pH 7.4 by DMSO solution precipitation method; format: physicochemical
Summary of the method: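 Solubility in Dulbecco's PBS at pH 7.4, measured at room temperature by precipitation from a DMSO solution.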

CYP3A = CYP3A (Homo sapiens, UniProt P08684+P20815+P24462+Q9HB55); experiment: Time dependent inhibition of CYP3A in human liver microsomes assessed as enzyme activity using midazolam as substrate at 10 uM incubated for 30 mins prior to substrate addition for 10 mins by LC-MS/MS analysis; format: ADME; design: scale not given: the % may be the effect or the level left; conditions: probe midazolam, read-out: Activity
Summary of the method: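 Test compound at 10 μM preincubated 30 min at 37 °C with human liver microsomes (0.2 mg/mL), with or without an NADPH-generating system. Mixture then diluted 10-fold into a marker-substrate cocktail plus NADPH system and incubated 10 min at 37 °C. Midazolam served as the CYP3A probe. Metabolites measured by LC−MS/MS. Result is the residual activity with NADPH relative to without, as % of control.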

[3] = Activity at P-gp (unknown origin) assessed as corrected flux ratio; format: ADME; conditions: human
Summary of the method: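 Reported as corrected flux ratio, i.e. the MDR1 flux ratio divided by the PK1 flux ratio.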

[4] = target: Voltage-gated inwardly rectifying potassium channel KCNH2 (Homo sapiens, UniProt Q12809); experiment: Inhibition of human ERG
Sequence of Voltage-gated inwardly rectifying potassium channel KCNH2 (Q12809 whole entry): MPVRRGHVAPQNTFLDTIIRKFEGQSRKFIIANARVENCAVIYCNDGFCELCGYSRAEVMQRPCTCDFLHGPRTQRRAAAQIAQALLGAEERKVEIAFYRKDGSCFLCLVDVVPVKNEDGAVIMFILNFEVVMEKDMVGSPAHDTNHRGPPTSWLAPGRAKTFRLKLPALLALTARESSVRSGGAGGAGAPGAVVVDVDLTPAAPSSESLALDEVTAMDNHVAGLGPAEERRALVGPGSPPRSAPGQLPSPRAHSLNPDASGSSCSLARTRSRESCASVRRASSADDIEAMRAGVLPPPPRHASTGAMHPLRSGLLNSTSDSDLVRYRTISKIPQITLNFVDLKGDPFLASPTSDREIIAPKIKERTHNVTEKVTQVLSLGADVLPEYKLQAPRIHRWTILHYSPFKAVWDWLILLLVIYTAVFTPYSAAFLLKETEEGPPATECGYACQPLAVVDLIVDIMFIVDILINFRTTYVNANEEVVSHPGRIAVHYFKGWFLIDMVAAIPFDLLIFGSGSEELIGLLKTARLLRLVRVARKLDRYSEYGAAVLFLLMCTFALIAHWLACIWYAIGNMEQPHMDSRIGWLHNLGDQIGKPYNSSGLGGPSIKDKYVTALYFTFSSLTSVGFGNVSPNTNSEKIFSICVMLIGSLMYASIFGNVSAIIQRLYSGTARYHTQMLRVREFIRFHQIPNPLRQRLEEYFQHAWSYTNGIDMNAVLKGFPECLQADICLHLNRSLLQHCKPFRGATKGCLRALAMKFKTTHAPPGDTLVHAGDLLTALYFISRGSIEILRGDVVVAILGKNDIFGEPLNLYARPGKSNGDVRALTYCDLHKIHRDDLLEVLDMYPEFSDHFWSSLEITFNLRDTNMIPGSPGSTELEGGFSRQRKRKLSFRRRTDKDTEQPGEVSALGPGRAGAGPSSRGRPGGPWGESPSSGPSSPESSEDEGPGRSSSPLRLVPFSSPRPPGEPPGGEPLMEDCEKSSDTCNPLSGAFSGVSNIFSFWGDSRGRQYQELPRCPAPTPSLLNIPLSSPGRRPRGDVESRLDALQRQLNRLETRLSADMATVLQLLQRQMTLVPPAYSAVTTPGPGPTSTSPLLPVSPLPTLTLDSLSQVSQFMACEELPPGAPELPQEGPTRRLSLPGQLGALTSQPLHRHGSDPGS

Mus musculus = experiment: Sleep promoting activity in C57BL/6NCrlCrlj mouse assessed as reduction in wakefulness time at 30 mg/kg, po administered immediately prior to beginning of dark cycle measured during first 3 hrs after drug administration by electroencephalogram/electromyogram analysis (reference value: 116.7 min); format: functional
Summary of the method: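 Male C57BL/6NCrlCrlj mice implanted with EEG/EMG electrodes were dosed orally in 10% Cremophor EL, 5% DMSO in saline just before lights-off (ZT12) and recorded from ZT12 to ZT20. Group sizes were n=6 dosed and n=7 vehicle. Stages were scored by software with blinded visual confirmation; cumulative first-3-h times are mean with SEM. Dunnett's test was run after one-way ANOVA.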

Row | SMILES | Ki (Orexin receptor type 2) [nM] | Ki [1] [nM] | solubility kinetic [2] [µM] | activity at 10 min, 10 µM (CYP3A) [%] | Ratio [3] | IC50 [4] [nM] | Time (Mus musculus) [min]
1 | CCn1cc(OC[C@]2(c3ccccc3)C[C@@H]2C(=O)Nc2ccc(C#N)cn2)c(C)n1 | > 2000 | > 2000 |  |  |  |  | 
2 | CCn1cc(OC[C@@]2(c3ccccc3)C[C@H]2C(=O)Nc2ccc(C#N)cn2)c(C)n1 | 8 | 171 | 64 (≈ 25.7 µg/mL) | 93 | 0.9 |  | 
3 | Cc1ncc(OC[C@@]2(c3ccccc3)C[C@H]2C(=O)Nc2ccc(C#N)cn2)c(C)n1 | 49 | 2490 | 80 (≈ 32 µg/mL) | 96 | 2.7 |  | 
4 | CCc1nc(C)ncc1OC[C@@]1(c2ccccc2)C[C@H]1C(=O)Nc1ccc(C#N)cn1 | 7 | 121 | 44 (≈ 18.2 µg/mL) | 91 | 2.1 |  | 
5 | Cc1cnc(OC[C@@]2(c3ccccc3)C[C@H]2C(=O)Nc2ccc(C#N)cn2)c(C)n1 | 21 | 73 | 47 (≈ 18.8 µg/mL) | 97 | 1.3 |  | 
6 | COCc1nc(C)ncc1OC[C@@]1(c2ccccc2)C[C@H]1C(=O)Nc1ccc(C#N)cn1 | 9 | 43 | 93 (≈ 39.9 µg/mL) | 92 | 4 |  | 
7 | Cc1ncc(OC[C@@]2(c3ccccc3)C[C@H]2C(=O)Nc2ccccn2)c(C)n1 | 80 | 1020 |  | 99 | 1.9 |  | 
8 | Cc1ncc(OC[C@@]2(c3ccccc3)C[C@H]2C(=O)Nc2cccnc2)c(C)n1 | 50 | 391 |  | 104 | 4.4 |  | 
9 | Cc1ncc(OC[C@@]2(c3ccccc3)C[C@H]2C(=O)Nc2ccncc2)c(C)n1 | 163 | 1580 |  | 110 | 6 |  | 
10 | Cc1ncc(OC[C@@]2(c3ccccc3)C[C@H]2C(=O)Nc2ccc(F)cn2)c(C)n1 | 7 | 137 | 92 (≈ 36.1 µg/mL) | 87 | 1.7 | 7700 | 72.3
11 | Cc1ncc(OC[C@@]2(c3ccccc3)C[C@H]2C(=O)Nc2cccc(F)n2)c(C)n1 | 56 | 138 |  | 94 | 1.4 |  | 
12 | Cc1ncc(OC[C@@]2(c3ccccc3)C[C@H]2C(=O)Nc2ccc(Cl)cn2)c(C)n1 | 2 | 39 |  | 88 | 1.3 |  | 68.2
13 | Cc1ccc(NC(=O)[C@@H]2C[C@@]2(COc2cnc(C)nc2C)c2ccccc2)nc1 | 34 | 124 |  | 22 | 1.3 |  | 
14 | Cc1ccnc(NC(=O)[C@@H]2C[C@@]2(COc2cnc(C)nc2C)c2ccccc2)c1 | 29 | 224 |  | 90 | 1.5 |  | 
15 | Cc1ncc(OC[C@@]2(c3ccccc3)C[C@H]2C(=O)Nc2cc(C)c(F)cn2)c(C)n1 | 4 | 6 | 51 (≈ 20.7 µg/mL) | 89 |  |  | 67.1
16 | COc1cc(NC(=O)[C@@H]2C[C@@]2(COc2cnc(C)nc2C)c2ccccc2)ncc1F | 6 | 3 |  | 86 | 1.6 |  | 
17 | Cc1ncc(OC[C@@]2(c3ccccc3F)C[C@H]2C(=O)Nc2ccc(F)cn2)c(C)n1 | 17 | 81 |  | 77 | 1.4 | 5900 | 
18 | Cc1ncc(OC[C@@]2(c3ccc(F)cc3)C[C@H]2C(=O)Nc2ccc(F)cn2)c(C)n1 | 8 | 39 |  | 85 | 1.3 | 2200 | 
19 | Cc1ncc(OC[C@@]2(c3cc(F)cc(F)c3)C[C@H]2C(=O)Nc2ccc(F)cn2)c(C)n1 | 3 | 7 |  | 62 | 1.5 | 4800 | 
20 | Cc1ncc(OC[C@@]2(c3ccc(F)c(F)c3)C[C@H]2C(=O)Nc2ccc(F)cn2)c(C)n1 | 4 | 14 |  | 75 |  |  | 
21 | Cc1ncc(OC[C@@]2(c3cccc(F)c3)C[C@H]2C(=O)Nc2cc(C)c(F)cn2)c(C)n1 | 4 | 2 | 46 (≈ 19.5 µg/mL) | 83 | 1.4 | > 10000 | 
22 | Cc1ccc(OCC2(c3ccccc3)CC2C(=O)Nc2ccc(C#N)cn2)c(C)n1 (racemic) | 222 | 938 | 22 (≈ 8.77 µg/mL) | 34 |  |  | 
23 | Cc1cc(OCC2(c3ccccc3)CC2C(=O)Nc2ccc(C#N)cn2)cc(C)n1 (racemic) | > 2000 | > 2000 |  | 94 |  |  | 
24 | Cc1nn(C)cc1OCC1(c2ccccc2)CC1C(=O)Nc1ccc(C#N)cn1 (racemic) | 204 | > 2000 | 85 (≈ 32.9 µg/mL) | 85 |  |  | 
25 | CCn1cc(OCC2(c3ccccc3)CC2C(=O)Nc2ccc(C#N)cn2)c(C)n1 (racemic) | 10 | 391 | 78 (≈ 31.3 µg/mL) | 84 | 1.5 |  | 
